Results from ChEMBL document CHEMBL1148001 (Bioorg Med Chem Lett, 2007).

Tests used:
Dipeptidyl peptidase 9 = Dipeptidyl peptidase 9 (Homo sapiens, UniProt Q86TI2); assay: Inhibition of DPP9 activity
Dipeptidyl peptidase 8 = Dipeptidyl peptidase 8 (Homo sapiens, UniProt Q6V1X1); assay: Inhibition of DPP8 activity
[1] = Oral bioavailability in rat at 2 mg/kg; type: ADME, organism-based; conditions: in vivo
Outline: (§1)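 Rats received the inhibitor at 1 mg/kg iv and 2 mg/kg po. Values reported are clearance (mL/min/kg), half-life (h), oral AUC normalized to dose (μM h kg mg⁻¹) and oral bioavailability F (%).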

[2] = Half life in rat at 1 mg/kg, iv or 2 mg/kg, po; type: ADME, organism-based; conditions: in vivo; outline: as §1
[3] = Clearance in rat at 1 mg/kg, iv or 2 mg/kg, po; type: ADME, organism-based; conditions: in vivo; outline: as §1

Dipeptidyl peptidase 8, sequence (Q6V1X1 whole entry): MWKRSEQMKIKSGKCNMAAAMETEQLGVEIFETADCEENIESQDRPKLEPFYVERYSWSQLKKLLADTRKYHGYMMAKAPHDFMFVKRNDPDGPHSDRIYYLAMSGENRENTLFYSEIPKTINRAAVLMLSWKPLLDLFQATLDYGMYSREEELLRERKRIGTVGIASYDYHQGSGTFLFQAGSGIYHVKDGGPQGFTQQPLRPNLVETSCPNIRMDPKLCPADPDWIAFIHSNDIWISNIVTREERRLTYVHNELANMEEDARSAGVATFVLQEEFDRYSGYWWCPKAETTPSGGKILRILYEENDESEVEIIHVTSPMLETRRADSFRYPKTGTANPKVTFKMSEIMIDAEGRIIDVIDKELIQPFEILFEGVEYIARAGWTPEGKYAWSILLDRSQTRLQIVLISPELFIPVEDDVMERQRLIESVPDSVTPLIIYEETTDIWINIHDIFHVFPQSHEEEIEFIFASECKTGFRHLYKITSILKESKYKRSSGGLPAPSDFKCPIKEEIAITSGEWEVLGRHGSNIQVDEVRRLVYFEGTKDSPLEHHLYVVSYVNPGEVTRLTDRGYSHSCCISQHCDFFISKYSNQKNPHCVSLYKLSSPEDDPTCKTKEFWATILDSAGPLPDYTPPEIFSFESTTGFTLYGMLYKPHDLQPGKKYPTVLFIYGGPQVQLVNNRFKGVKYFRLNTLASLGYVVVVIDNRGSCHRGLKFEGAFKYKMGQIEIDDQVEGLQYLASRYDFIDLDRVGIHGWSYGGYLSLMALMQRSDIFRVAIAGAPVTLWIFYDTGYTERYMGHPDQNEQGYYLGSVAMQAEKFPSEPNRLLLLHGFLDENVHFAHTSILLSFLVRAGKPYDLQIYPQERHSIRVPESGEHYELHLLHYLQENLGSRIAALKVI
Dipeptidyl peptidase 9, sequence (Q86TI2 whole entry): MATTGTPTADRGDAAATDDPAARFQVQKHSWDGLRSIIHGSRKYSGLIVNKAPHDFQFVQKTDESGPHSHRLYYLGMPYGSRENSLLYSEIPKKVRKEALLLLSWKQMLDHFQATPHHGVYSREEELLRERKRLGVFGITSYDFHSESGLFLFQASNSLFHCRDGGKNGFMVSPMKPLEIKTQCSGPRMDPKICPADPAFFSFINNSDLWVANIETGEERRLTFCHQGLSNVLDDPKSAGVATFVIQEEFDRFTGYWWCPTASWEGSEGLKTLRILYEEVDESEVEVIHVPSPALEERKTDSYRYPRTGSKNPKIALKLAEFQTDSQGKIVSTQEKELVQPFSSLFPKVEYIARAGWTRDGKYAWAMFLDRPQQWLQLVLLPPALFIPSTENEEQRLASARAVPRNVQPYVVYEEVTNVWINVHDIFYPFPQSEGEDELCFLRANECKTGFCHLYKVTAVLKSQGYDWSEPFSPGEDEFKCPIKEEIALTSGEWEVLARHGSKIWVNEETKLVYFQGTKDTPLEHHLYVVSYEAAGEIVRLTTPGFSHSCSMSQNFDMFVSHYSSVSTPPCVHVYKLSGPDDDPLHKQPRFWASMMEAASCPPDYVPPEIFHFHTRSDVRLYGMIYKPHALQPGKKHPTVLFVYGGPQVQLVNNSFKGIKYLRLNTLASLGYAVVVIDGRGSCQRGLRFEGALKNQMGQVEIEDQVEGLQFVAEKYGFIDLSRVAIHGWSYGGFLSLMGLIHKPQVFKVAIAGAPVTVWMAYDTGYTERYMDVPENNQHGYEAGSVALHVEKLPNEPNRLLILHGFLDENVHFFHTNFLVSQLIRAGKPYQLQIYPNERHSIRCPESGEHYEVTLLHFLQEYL

`N[C@@H](CC(=O)N1CCn2c(nnc2C(F)(F)F)C1)Cc1cccc(F)c1` showed an IC50 (Dipeptidyl peptidase 9) greater than 100 µM and an IC50 (Dipeptidyl peptidase 8) greater than 100 µM.
With `N[C@@H](CC(=O)N1CCn2c(nnc2C(F)(F)F)C1)Cc1cc(Cl)ccc1Cl` the IC50 (Dipeptidyl peptidase 9) was greater than 100 µM and the IC50 (Dipeptidyl peptidase 8) was greater than 100 µM.
For `N[C@@H](CC(=O)N1CCn2c(nnc2C(F)(F)F)C1)Cc1cc(F)c(Cl)cc1F`, the IC50 (Dipeptidyl peptidase 9) was greater than 100 µM, the bioavailability [1] was 54% and the half-life [2] was 2.1 h. For the same compound, the clearance [3] was 58 mL/min/kg.
`N[C@@H](CC(=O)N1CCn2c(nnc2C(F)(F)F)C1)Cc1cc(F)c(F)cc1Cl` showed an IC50 (Dipeptidyl peptidase 9) greater than 100 µM, a bioavailability [1] of 47% and an IC50 (Dipeptidyl peptidase 8) greater than 100 µM. It also gave a half-life [2] of 1.7 h and a clearance [3] of 78 mL/min/kg.
`N[C@@H](CC(=O)N1CCn2c(nnc2-c2ccc(F)cc2)C1)Cc1cc(F)ccc1F` gave an IC50 (Dipeptidyl peptidase 9) greater than 100 µM.
`N[C@@H](CC(=O)N1CCn2c(nnc2-c2ccncc2)C1)Cc1cc(F)ccc1F` showed an IC50 (Dipeptidyl peptidase 9) of 84 µM.
For `N[C@@H](CC(=O)N1CCn2c(CO)nnc2C1)Cc1cc(F)ccc1F`, the IC50 (Dipeptidyl peptidase 9) was greater than 100 µM and the IC50 (Dipeptidyl peptidase 8) was greater than 100 µM.
Work on `CCc1nnc2n1CCN(C(=O)C[C@H](N)Cc1cc(F)c(F)cc1F)C2` yielded an IC50 (Dipeptidyl peptidase 9) greater than 100 µM, a bioavailability [1] of 2% and a clearance [3] of 70 mL/min/kg.
`CCOC(=O)c1nnc2n1CCN(C(=O)C[C@H](N)Cc1cc(F)c(F)cc1F)C2` gave an IC50 (Dipeptidyl peptidase 8) of 22 µM.
With `CC(C)(C)NC(=O)c1nnc2n1CCN(C(=O)C[C@H](N)Cc1cc(F)c(F)cc1F)C2` the IC50 (Dipeptidyl peptidase 9) was greater than 100 µM.
`N[C@@H](CC(=O)N1CCn2c(nnc2C(F)(F)F)C1)Cc1ccc(Cl)cc1Cl` gave a bioavailability [1] of 36%, a half-life [2] of 2.6 h and a clearance [3] of 98 mL/min/kg.
`N[C@@H](CC(=O)N1CCn2c(nnc2C(F)(F)F)C1)Cc1ccc(F)cc1` gave an IC50 (Dipeptidyl peptidase 9) greater than 100 µM.
In the case of `N[C@@H](CC(=O)N1CCn2c(nnc2C(F)(F)F)C1)Cc1cccc(C(F)(F)F)c1`, the IC50 (Dipeptidyl peptidase 9) is reported as greater than 100 µM and the IC50 (Dipeptidyl peptidase 8) is reported as greater than 100 µM.
`N[C@@H](CC(=O)N1CCn2c(nnc2C(F)(F)F)C1)Cc1cccc(Cl)c1` showed an IC50 (Dipeptidyl peptidase 9) greater than 100 µM and an IC50 (Dipeptidyl peptidase 8) greater than 100 µM.
Compound `N[C@@H](CC(=O)N1CCn2c(nnc2C(F)(F)F)C1)Cc1cc(F)cc(F)c1F` has an IC50 (Dipeptidyl peptidase 9) greater than 100 µM and an IC50 (Dipeptidyl peptidase 8) greater than 100 µM.
Compound `N[C@@H](CC(=O)N1CCn2c(nnc2C(F)(F)F)C1)Cc1ccc(C(F)(F)F)cc1` has an IC50 (Dipeptidyl peptidase 9) greater than 100 µM and an IC50 (Dipeptidyl peptidase 8) greater than 100 µM.
`N[C@@H](CC(=O)N1CCn2c(nnc2C(F)(F)F)C1)Cc1ccccc1Cl` gave an IC50 (Dipeptidyl peptidase 9) greater than 100 µM and an IC50 (Dipeptidyl peptidase 8) greater than 100 µM.
`N[C@@H](CC(=O)N1CCn2c(nnc2C(F)(F)F)C1)Cc1ccc(Cl)c(Cl)c1` gave an IC50 (Dipeptidyl peptidase 9) greater than 100 µM and an IC50 (Dipeptidyl peptidase 8) greater than 100 µM.
With `N[C@@H](CC(=O)N1CCn2c(nnc2C(F)(F)F)C1)Cc1ccccc1F` the IC50 (Dipeptidyl peptidase 9) was greater than 100 µM.
With `N[C@@H](CC(=O)N1CCn2c(nnc2C(F)(F)F)C1)Cc1ccc(F)cc1F` the IC50 (Dipeptidyl peptidase 9) was greater than 100 µM.
`N[C@@H](CC(=O)N1CCn2c(nnc2-c2ccc(F)cc2F)C1)Cc1cc(F)ccc1F` gave an IC50 (Dipeptidyl peptidase 9) of 58 µM.
`CCOC(=O)c1nnc2n1CCN(C(=O)C[C@H](N)Cc1cc(F)ccc1F)C2` gave an IC50 (Dipeptidyl peptidase 9) of 78 µM.
`N[C@@H](CC(=O)N1CCn2c(nnc2C2CC2)C1)Cc1cc(F)c(F)cc1F` gave an IC50 (Dipeptidyl peptidase 9) greater than 100 µM, a bioavailability [1] of 3% and a half-life [2] of 1.8 h. The clearance [3] was 68 mL/min/kg.
With `N[C@@H](CC(=O)N1CCn2c(nnc2C(F)F)C1)Cc1cc(F)c(F)cc1F` the IC50 (Dipeptidyl peptidase 9) was greater than 100 µM, the bioavailability [1] was 39% and the half-life [2] was 1.3 h. For the same compound, the clearance [3] was 66 mL/min/kg.
Work on `N[C@@H](CC(=O)N1CCn2c(nnc2C(F)(F)F)C1)Cc1c(F)ccc(F)c1F` yielded an IC50 (Dipeptidyl peptidase 9) greater than 100 µM and an IC50 (Dipeptidyl peptidase 8) greater than 100 µM.
`N[C@@H](CC(=O)N1CCn2c(nnc2C(F)(F)F)C1)Cc1c(F)cc(F)cc1F` showed an IC50 (Dipeptidyl peptidase 9) greater than 100 µM and an IC50 (Dipeptidyl peptidase 8) greater than 100 µM.
Compound `N[C@@H](CC(=O)N1CCn2c(nnc2C(F)(F)F)C1)Cc1c(F)c(F)c(F)c(F)c1F` has an IC50 (Dipeptidyl peptidase 9) greater than 100 µM and an IC50 (Dipeptidyl peptidase 8) greater than 100 µM.
Compound `N[C@@H](CC(=O)N1CCn2c(nnc2C(F)(F)F)C1)Cc1ccccc1C(F)(F)F` has an IC50 (Dipeptidyl peptidase 9) greater than 100 µM and an IC50 (Dipeptidyl peptidase 8) greater than 100 µM.
`N[C@@H](CC(=O)N1CCn2c(nnc2C(F)(F)F)C1)Cc1cc(Cl)ccc1F` showed a bioavailability [1] of 43%, an IC50 (Dipeptidyl peptidase 8) greater than 100 µM and a half-life [2] of 1.7 h. The clearance [3] was 99 mL/min/kg.
For `N[C@@H](CC(=O)N1CCn2c(nnc2C(F)(F)F)C1)Cc1cc(F)c(F)cc1F` [SITAGLIPTIN], the bioavailability [1] was 76% and the clearance [3] was 60 mL/min/kg.
